Assay results reported in ChEMBL document CHEMBL4477242, “Synthesis, structure and antimicrobial evaluation of a new gossypol triazole conjugates functionalized with aliphatic chains and benzyloxy groups” (2016).
Converted amounts (≈) assume the structure as drawn.

Columns and labels:
Aspergillus brasiliensis = experiment: Antifungal activity against Aspergillus brasiliensis ATCC 16404 after 18 hrs by serial microdilution assay; type: functional; conditions: ATCC 16404, 18 h
Method in brief: (§1)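 Fungal strains tested by MIC determination, with miconazole run as the reference antifungal. The two Fusarium oxysporum formae speciales are isolates from plants (cabbage and tomatoes).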

Aspergillus fumigatus = experiment: Antifungal activity against Aspergillus fumigatus ATCC 204305 after 18 hrs by serial microdilution assay; type: functional; conditions: ATCC 204305, 18 h; method in brief: as §1
[1] = system: Trichophyton mentagrophytes; experiment: Antifungal activity against Trichophyton mentagrophytes ATCC 9533 after 18 hrs by serial microdilution assay; type: functional; conditions: ATCC 9533, 18 h; method in brief: as §1
Rhizopus stolonifer [2] = experiment: Antifungal activity against Rhizopus stolonifer ATCC 56227b after 18 hrs by serial microdilution assay; type: functional; method in brief: as §1
Fusarium acuminatum = experiment: Antifungal activity against Fusarium acuminatum ATCC 46651 after 18 hrs by serial microdilution assay; type: functional; conditions: ATCC 46651, 18 h; method in brief: as §1
[3] = system: Fusarium oxysporum f. sp. lycopersici; experiment: Antifungal activity against Fusarium oxysporum f. sp. lycopersici after 18 hrs by serial microdilution assay; type: functional; method in brief: as §1
[4] = Antifungal activity against Fusarium oxysporum f. sp. betae after 18 hrs by serial microdilution assay; type: functional; method in brief: as §1
Staphylococcus aureus [5] = experiment: Antibacterial activity against Staphylococcus aureus ATCC 25923 after 18 hrs by serial microdilution assay; type: functional; conditions: ATCC 25923, 18 h
Staphylococcus aureus [6] = experiment: Antibacterial activity against Staphylococcus aureus ATCC 6538 after 18 hrs by serial microdilution assay; type: functional; conditions: ATCC 6538, 18 h
Staphylococcus aureus [7] = experiment: Antibacterial activity against methicillin-resistant Staphylococcus aureus 1 after 18 hrs by serial microdilution assay; type: functional; conditions: Staphylococcus aureus, 1, 18 h
Staphylococcus aureus [8] = experiment: Antibacterial activity against methicillin-resistant Staphylococcus aureus 2 after 18 hrs by serial microdilution assay; type: functional; conditions: Staphylococcus aureus, 2, 18 h
[9] = system: Staphylococcus epidermidis; experiment: Antibacterial activity against Staphylococcus epidermidis ATCC 12228 after 18 hrs by serial microdilution assay; type: functional; conditions: ATCC 12228, 18 h
[10] = system: Staphylococcus epidermidis; experiment: Antibacterial activity against Staphylococcus epidermidis ATCC 49134 after 18 hrs by serial microdilution assay; type: functional; conditions: ATCC 49134, 18 h
Streptococcus pneumoniae = experiment: Antibacterial activity against Streptococcus pneumoniae ATCC 49619 after 18 hrs by serial microdilution assay; type: functional; conditions: ATCC 49619, 18 h
Micrococcus luteus = experiment: Antibacterial activity against Micrococcus luteus ATCC 10240 after 18 hrs by serial microdilution assay; type: functional; conditions: ATCC 10240, 18 h
Bacillus subtilis = experiment: Antibacterial activity against Bacillus subtilis […] after 18 hrs by serial microdilution assay; type: functional
Rhizopus stolonifer [11] = experiment: Reduction in ergosterol content in Rhizopus stolonifer ATCC 56227 at 256 microg/ml by HPLC analysis; type: functional, organism-based; conditions: TDE = time-dependent effect
Method in brief: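 Treated fungal material was derivatised and its ergosterol measured by HPLC from the area of the ergosterol peak at Rt 8.26 min. Content is expressed as mg per 1 g dry fungal mass and followed over incubation time up to 96 h.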

Rhizopus stolonifer [12] = experiment: Reduction in ergosterol content in Rhizopus stolonifer ATCC 56227 assessed per gram of dry fungi mass at 256 microg/ml incubated for 24 hrs measured after 24 to 96 hrs by HPLC analysis; type: functional
Method in brief: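 Ergosterol was quantified by HPLC in derivatized fungal material from treated cultures, using the peak area at a retention time of 8.26 min. Results are expressed as mg ergosterol per 1 g of dry fungal mass. Content was followed over incubation time, up to 96 h.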

SMILES	MIC (Aspergillus brasiliensis)	MIC (Aspergillus fumigatus)	MIC [1]	MIC (Rhizopus stolonifer [2])	MIC (Fusarium acuminatum)	MIC [3]	MIC [4]	MIC (Staphylococcus aureus [5])	MIC (Staphylococcus aureus [6])	MIC (Staphylococcus aureus [7])	MIC (Staphylococcus aureus [8])	MIC [9]	MIC [10]	MIC (Streptococcus pneumoniae)	MIC (Micrococcus luteus)	MIC (Bacillus subtilis)	Activity (Rhizopus stolonifer [11])	Activity (Rhizopus stolonifer [12])
CCCCc1cn(CCCN/C=C2\C(=O)C(O)=C(C(C)C)c3cc(C)c(-c4c(C)cc5c(c4O)/C(=C/NCCCn4cc(CCCC)nn4)C(=O)C(O)=C5C(C)C)c(O)c32)nn1	256 µg/mL (≈ 302 µM)	256 µg/mL (≈ 302 µM)	256 µg/mL (≈ 302 µM)	128 µg/mL (≈ 151 µM)	256 µg/mL (≈ 302 µM)	64 µg/mL (≈ 75.6 µM)	64 µg/mL (≈ 75.6 µM)	> 256 µg/mL	> 256 µg/mL	> 256 µg/mL	> 256 µg/mL	> 256 µg/mL	> 256 µg/mL	> 256 µg/mL	> 256 µg/mL	> 256 µg/mL	–	–
Cc1cc2c(C(C)C)c(O)c(O)c(C=O)c2c(O)c1-c1c(C)cc2c(C(C)C)c(O)c(O)c(C=O)c2c1O [GOSSYPOL]	256 µg/mL (≈ 494 µM)	256 µg/mL (≈ 494 µM)	128 µg/mL (≈ 247 µM)	128 µg/mL (≈ 247 µM)	128 µg/mL (≈ 247 µM)	32 µg/mL (≈ 61.7 µM)	32 µg/mL (≈ 61.7 µM)	16 µg/mL (≈ 30.9 µM)	16 µg/mL (≈ 30.9 µM)	16 µg/mL (≈ 30.9 µM)	16 µg/mL (≈ 30.9 µM)	16 µg/mL (≈ 30.9 µM)	16 µg/mL (≈ 30.9 µM)	16 µg/mL (≈ 30.9 µM)	32 µg/mL (≈ 61.7 µM)	16 µg/mL (≈ 30.9 µM)	Tde	–
CCCCCc1cn(CCN/C=C2\C(=O)C(O)=C(C(C)C)c3cc(C)c(-c4c(C)cc5c(c4O)/C(=C/NCCn4cc(CCCCC)nn4)C(=O)C(O)=C5C(C)C)c(O)c32)nn1	256 µg/mL (≈ 302 µM)	256 µg/mL (≈ 302 µM)	256 µg/mL (≈ 302 µM)	128 µg/mL (≈ 151 µM)	256 µg/mL (≈ 302 µM)	64 µg/mL (≈ 75.6 µM)	64 µg/mL (≈ 75.6 µM)	> 256 µg/mL	> 256 µg/mL	> 256 µg/mL	> 256 µg/mL	> 256 µg/mL	> 256 µg/mL	> 256 µg/mL	> 256 µg/mL	> 256 µg/mL	–	–
CCCc1cn(CCN/C=C2\C(=O)C(O)=C(C(C)C)c3cc(C)c(-c4c(C)cc5c(c4O)/C(=C/NCCn4cc(CCC)nn4)C(=O)C(O)=C5C(C)C)c(O)c32)nn1	256 µg/mL (≈ 324 µM)	256 µg/mL (≈ 324 µM)	256 µg/mL (≈ 324 µM)	128 µg/mL (≈ 162 µM)	256 µg/mL (≈ 324 µM)	64 µg/mL (≈ 80.9 µM)	64 µg/mL (≈ 80.9 µM)	256 µg/mL (≈ 324 µM)	256 µg/mL (≈ 324 µM)	> 256 µg/mL	> 256 µg/mL	256 µg/mL (≈ 324 µM)	256 µg/mL (≈ 324 µM)	256 µg/mL (≈ 324 µM)	> 256 µg/mL	> 256 µg/mL	–	–
Cc1cc2c(c(O)c1-c1c(C)cc3c(c1O)/C(=C/NCCCn1cc(COCc4ccccc4)nn1)C(=O)C(O)=C3C(C)C)/C(=C/NCCCn1cc(COCc3ccccc3)nn1)C(=O)C(O)=C2C(C)C	–	–	–	–	–	16 µg/mL (≈ 16.4 µM)	16 µg/mL (≈ 16.4 µM)	–	–	–	–	–	–	–	–	–	–	–
Clc1ccc(COC(Cn2ccnc2)c2ccc(Cl)cc2Cl)c(Cl)c1 (stereo unspecified) [MICONAZOLE]	–	–	–	–	–	16 µg/mL (≈ 38.4 µM)	16 µg/mL (≈ 38.4 µM)	–	–	–	–	–	–	–	–	–	–	–
CCCCCc1cn(CCCN/C=C2\C(=O)C(O)=C(C(C)C)c3cc(C)c(-c4c(C)cc5c(c4O)/C(=C/NCCCn4cc(CCCCC)nn4)C(=O)C(O)=C5C(C)C)c(O)c32)nn1	256 µg/mL (≈ 293 µM)	256 µg/mL (≈ 293 µM)	256 µg/mL (≈ 293 µM)	128 µg/mL (≈ 146 µM)	256 µg/mL (≈ 293 µM)	64 µg/mL (≈ 73.1 µM)	64 µg/mL (≈ 73.1 µM)	> 256 µg/mL	> 256 µg/mL	> 256 µg/mL	> 256 µg/mL	> 256 µg/mL	> 256 µg/mL	> 256 µg/mL	> 256 µg/mL	> 256 µg/mL	–	–
CCCCc1cn(CCN/C=C2\C(=O)C(O)=C(C(C)C)c3cc(C)c(-c4c(C)cc5c(c4O)/C(=C/NCCn4cc(CCCC)nn4)C(=O)C(O)=C5C(C)C)c(O)c32)nn1	256 µg/mL (≈ 313 µM)	256 µg/mL (≈ 313 µM)	256 µg/mL (≈ 313 µM)	128 µg/mL (≈ 156 µM)	256 µg/mL (≈ 313 µM)	64 µg/mL (≈ 78.1 µM)	64 µg/mL (≈ 78.1 µM)	> 256 µg/mL	> 256 µg/mL	> 256 µg/mL	> 256 µg/mL	> 256 µg/mL	> 256 µg/mL	> 256 µg/mL	> 256 µg/mL	> 256 µg/mL	–	–
CCCc1cn(CCCN/C=C2\C(=O)C(O)=C(C(C)C)c3cc(C)c(-c4c(C)cc5c(c4O)/C(=C/NCCCn4cc(CCC)nn4)C(=O)C(O)=C5C(C)C)c(O)c32)nn1	–	–	–	–	–	64 µg/mL (≈ 78.1 µM)	64 µg/mL (≈ 78.1 µM)	–	–	–	–	–	–	–	–	–	–	–
Cc1cc2c(c(O)c1-c1c(C)cc3c(c1O)/C(=C/NCCn1cc(COCc4ccccc4)nn1)C(=O)C(O)=C3C(C)C)/C(=C/NCCn1cc(COCc3ccccc3)nn1)C(=O)C(O)=C2C(C)C	128 µg/mL (≈ 135 µM)	256 µg/mL (≈ 270 µM)	256 µg/mL (≈ 270 µM)	64 µg/mL (≈ 67.6 µM)	128 µg/mL (≈ 135 µM)	16 µg/mL (≈ 16.9 µM)	16 µg/mL (≈ 16.9 µM)	> 256 µg/mL	> 256 µg/mL	> 256 µg/mL	> 256 µg/mL	> 256 µg/mL	> 256 µg/mL	> 256 µg/mL	> 256 µg/mL	> 256 µg/mL	Tde	1 mg
